# Compound activity from PubChem.
# IDE cell inh: cellular human IDE inhibition | AID 434962 | 0.41% of 320,000 active | inhibition, % at 5.59 µM | P14735 | HEK cells, FAbetaB cleavage, fluorescence polarization;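 active = percent inhibition above the average of all tested compounds plus 3 SD, set per screening campaign, cut at about 16% in these data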;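 also: IDE supplied by intact live HEK cells; FP after avidin binding of uncleaved biotin substrate so inhibition keeps polarization high; 0% = DMSO wells and 100% = 60 µM reference IDE inhibitor Ii1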
# ASAP1 inh: blocks human ASAP1-stimulated Arf1 GTP hydrolysis. Q9ULH1. GDP FP detection. inhibition, % at 16.5 µM. 0.19% of 360,000 active. AID 624377; in the data active = inhibition above about 25%;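 also: 0% = vehicle with enzyme and substrate and 100% = no enzyme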
# Target sequence (Q9ULH1 325-724 limits assumed): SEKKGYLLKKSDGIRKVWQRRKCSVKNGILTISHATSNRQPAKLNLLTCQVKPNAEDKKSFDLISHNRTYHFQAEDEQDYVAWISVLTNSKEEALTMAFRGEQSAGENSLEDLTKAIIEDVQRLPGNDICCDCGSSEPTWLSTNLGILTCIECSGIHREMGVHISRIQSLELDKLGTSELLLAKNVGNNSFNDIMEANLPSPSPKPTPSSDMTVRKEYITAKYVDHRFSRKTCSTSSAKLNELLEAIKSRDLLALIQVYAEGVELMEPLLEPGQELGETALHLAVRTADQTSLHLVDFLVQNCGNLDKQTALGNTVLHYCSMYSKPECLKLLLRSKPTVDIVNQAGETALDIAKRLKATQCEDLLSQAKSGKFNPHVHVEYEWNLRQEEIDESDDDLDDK
# PREPL inhibitor: inhibitors of human prolyl oligopeptidase-like enzyme PREPL | Q4J6C6 | recombinant PREPL, fluorescence polarization activity-based probe | inhibition, % at 5.96 µM | 0.68% of 320,000 active; in the data active = inhibition above about 43%;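 also: 0% = enzyme with DMSO and 100% = wells lacking enzyme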
# ARFGAP1 inh: inhibits rat ARF GTPase activating protein 1. Arfgap1-stimulated ARF1 GTP hydrolysis, GDP FP detection. inhibition, % at 16.5 µM. 0.26% of 360,000 active. AID 651572;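 active = inhibition above a per-plate limit, mean inhibition of low control wells plus 3 SD, cut at about 25% in these data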;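 also: 0% = DMSO wells with enzyme and 100% = wells lacking Arfgap1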
# Target sequence (Q62848 1-136 limits assumed): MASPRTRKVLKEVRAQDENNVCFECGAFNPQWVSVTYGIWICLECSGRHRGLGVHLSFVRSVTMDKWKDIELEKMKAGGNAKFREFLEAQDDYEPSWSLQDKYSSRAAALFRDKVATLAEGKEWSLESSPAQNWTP
#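 Assay system: purified rat His6-Arfgap1 residues 1-136 (GAP domain); Reagent: human Δ17 ARF1 bound to GTP; Dosing: 16.5 µM single point, 1.26% DMSO; Times: GTP hydrolysis reaction 2 h at 25 °C; Signal: FP, GDP Alexa 633 tracer displaced from anti-GDP antibody, 620/688 nm; Measure: % inhibition from polarization.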
# IDE act: activators of human insulin-degrading enzyme in cells; 0.073% of 340,000 active; P14735; HEK cells, FAbeta-B cleavage, fluorescence polarization; 0% vehicle, 100% cell-free pure enzyme wells; activation, % at 5.96 µM;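 active = activation above the mean of all tested compounds plus 3 SD, set per screening campaign, cut at about 17% in these data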
# Active calls of the source: *; x = no result shown; + = active, no number; ! = repeats disagree. Shown are actives, neighbours in structure and some others; about 1.2% of the full set was active somewhere.
SMILES,IDE cell inh,ASAP1 inh,PREPL inhibitor,ARFGAP1 inh,IDE act
COc1ccc(Cn2c(SCc3ccc(C)cc3)nc3cc(OC)c(OC)cc3c2=N)cc1Cl,0.7,19.1,34.9,-6.8,19.9*
CN(C)CCCN(C(=O)COc1ccccc1)c1nc2ccc(F)cc2s1,-4.5,-2.2,-4.8,-1.0,2.6
O=C(NN=Cc1ccccc1C(=O)O)c1cccc(S(=O)(=O)Nc2cccc(C(F)(F)F)c2)c1,-2.1,-15.2,11.7,-3.6,2.1
COc1cc(NC(=O)c2ccccc2)ccc1NC(=O)Cc1ccccc1,-5.8,15.1,3.6,-6.5,5.0
CCCCNc1ccc2c3c(cccc13)C(=O)N(CCCC)C2=O,x,-3.1,x,6.4,45.3*
C=CCN1C=C/C(=C\C=C(C#N)C#N)c2ccccc21,14.6,7.1,-57.5,2.4,-19.3
COc1ccc(NC(=O)NS(=O)(=O)c2ccc(C)cc2)cn1,x,-1.6,x,1.6,30.1*
CNC[C@@H](CC1CCCCC1)NC[C@H](CC(C)C)NCCc1cccc(C(F)(F)F)c1,3.0,15.1,9.6,5.0,21.4*
C#CCOCCOCCOCCNc1nc(N2CCN(C(=O)CCCCCCCCCCNC(=O)Cn3cc(CCCCCN)nn3)CC2)nc(N2CCN(C(=O)CCCCCCCCCCNC(=O)[C@@H](CCSC)n3cc(CCO)nn3)CC2)n1,4.0,x,41.3,x,31.2*
CNC1=C([N+](=O)[O-])CC([N+](=O)[O-])=C(N2CCNCC2)N1C,1.9,5.0,14.0,2.1,4.9
CC(OC(=O)c1c2c(nc3ccccc13)/C(=C\c1ccc3c(c1)OCO3)CCC2)C(=O)Nc1ccc(S(N)(=O)=O)cc1 (configuration not stated),x,x,x,x,26.4*
O=C(C[C@@H]1C/C=C\C[C@@H](Cc2ccc(F)cc2)C(=O)OC[C@@H]2CCCN2C1=O)NCCO,-1.4,3.1,27.7,-3.8,1.9
CCOC(=O)[C@]12CCCC=C1N(Cc1ccccc1)C(=O)[C@H](CC(=O)NCCCOC)C2,x,3.6,x,0.2,x
CCc1ccc(N2C(=O)Cc3c2nc(N)c(C#N)c3N)cc1,-7.6,15.3,43.6*,1.7,2.7
O=C1c2cc(CO)cc(O)c2C(=O)c2c(O[C@@H]3OC(CO)[C@@H](O)[C@@H](O)[C@@H]3O)cccc21 (some centres not stated),-2.0,-3.7,-1.2,-2.1,6.8
C#CCOCCOCCOCCNc1nc(N2CCN(C(=O)CCCCCCCCCCNC(=O)[C@H]([C@@H](C)CC)n3cc(CCCCCN)nn3)CC2)nc(N2CCN(C(=O)CCCCCCCCCCNC(=O)[C@@H]([C@H](C)CC)n3cc(CCCCCN)nn3)CC2)n1,-8.0,x,59.4*,x,x
CC1(c2nnc(Cc3ccccc3)o2)CC(c2cccc(F)c2)=NO1 (configuration not stated),2.0,-3.0,-30.5,10.5,2.7
Cc1ccc2nc(/C(C#N)=C\c3ccc([N+](=O)[O-])o3)[nH]c2c1,10.9,22.4,21.3,1.4,-4.8
Cc1cc(C)n(-c2nc(SCCN(C)C)c3c4c(sc3n2)COC(C)(C)C4)n1,0.2,-0.1,-4.0,-8.2,4.2
CCCN1C=CC(=C/C=C(\C#N)C(=O)OCC)C=C1,101.3*,x,-0.9,x,x
COC(=O)C1=C(C)N(Cc2cccc(C(F)(F)F)c2)C(=NCc2ccc3c(c2)OCO3)NC1c1ccc(F)cc1 (configuration not stated),x,-5.3,x,12.0,x
Cc1ccc(F)c(CNC(=O)C2CCC(=O)N(CCCN3CCCC3=O)C2)c1F (configuration not stated),-8.2,-23.2,6.1,-7.8,6.8
N=c1n(Cc2ccccc2)c2ccccc2n1CC(O)c1ccccc1 (configuration not stated),-0.3,3.0,43.4*,5.0,7.3
CN(C)c1ccc(C=c2c3cc([N+](=O)[O-])ccc3n3c2cc(-c2ccccc2)[n+]3C)cc1,x,19.5,x,39.1*,-5.1
CCN1CCCC1CNS(=O)(=O)c1ccc(Cl)c(C(F)(F)F)c1 (configuration not stated),-2.3,-1.4,-80.2,8.5,2.2
SMILES,IDE cell inh,ASAP1 inh,PREPL inhibitor,ARFGAP1 inh,IDE act
C#CCOCCOCCOCCNc1nc(N2CCN(C(=O)CCCCCCCCCCNC(=O)[C@H](CO)n3cc(CCCSC)nn3)CC2)nc(N2CCN(C(=O)CCCCCCCCCCNC(=O)[C@H](CCCCN)n3cc(CCO)nn3)CC2)n1,5.4,11.4,29.8,4.5,22.2*
CCOc1cccc(C=NNc2nc(=O)cc(C(=O)OC)s2)c1O,x,1.9,x,-0.8,x
O=C(Nc1ccc(-c2nnc3n2CCCCC3)cc1)c1cc2ccccc2o1,9.1,7.6,11.5,-8.0,-17.4
Cc1cccc(C)c1NC(=O)COC(=O)c1c2c(nc3ccccc13)/C(=C\c1ccc3c(c1)OCO3)CCC2,-29.2,8.8,70.7*,1.4,4.9
CN1N=C2c3ccccc3CCC2C1c1ccc(Cl)cc1 (configuration not stated),-2.9,7.4,7.2,-1.1,13.1
O=C(Nc1ccc(Br)cc1)C1CCCN(C2=NS(=O)(=O)c3ccccc32)C1 (configuration not stated),1.1,-3.9,7.9,-12.9,-2.5
COc1cc(N(C)C)ccc1C=c1c2ccccc2n2c1cc(-c1ccccc1)[n+]2C,x,35.6*,x,12.6,-13.6
COc1ccc(C(C#N)N2CCC(c3ccccc3)=N2)cc1OC (configuration not stated),0.7,13.2,0.8,7.7,11.0
O=C(CCc1nc2ccccc2c(=O)[nH]1)Nc1ccc(N2CCCCC2)cc1,17.4*,-13.3,-1.2,1.9,-7.4
CC(C)(C)c1cc(=O)n(-c2ccccc2)[nH]1,7.3,3.9,31.2,29.5*,9.1
CC1(C)c2[nH]c3ccccc3c2C[C@@H]2C(=O)N(c3cc(F)ccc3F)C(=O)N21,3.0,27.5*,-0.3,8.7,-1.2
COc1ccc(Cn2c(SCC#N)nc3ccc(N4CCOCC4)cc3c2=O)cc1,7.2,-1.8,70.5*,-1.7,-2.2
COC(=O)c1cc2c(c3c4cc(C)ccc4n(S(=O)(=O)c4ccc(C)cc4)c13)C(=O)N(Cc1ccc(N(C)C)cc1)C2,x,-0.9,x,16.2,x
O=Cc1ccc(/C=C2\c3ccccc3C(=O)N2c2ccccc2)o1,x,10.9,x,-4.0,x
Cc1ccc(-n2c(N)c(C(=O)Nc3c(C)n(C)n(-c4ccccc4)c3=O)c3nc4ccccc4nc32)cc1C,1.1,x,43.2*,x,x
CN(C)C(=O)c1ccc(Cc2cn(C)c3ccccc23)nc1,x,-0.2,x,5.8,x
CC(C)c1ccc(/C=C/C(=O)NC(=S)Nc2ccc(CN3CCOCC3)cc2)cc1,17.8*,4.8,-6.6,6.7,-9.8
